The values below come from ChEMBL document CHEMBL1123924, “Structure-activity studies of antagonists of luteinizing hormone-releasing hormone with emphasis on the amino-terminal region” (1987).

Non-standard residues stand in square brackets, D forms with d. Residues, ends and D or L forms follow the SMILES beside them. d(hArg(Et2)) = CCN=C(NCC)NCCCC[C@@H](N)C(=O)O; dPhe(4-Cl) = N[C@H](Cc1ccc(Cl)cc1)C(=O)O; d2Nal = N[C@H](Cc1ccc2ccccc2c1)C(=O)O

Common to all, as to assay type: functional
Experiment [1] is filed under the species Rattus norvegicus. Briefly: Antiovulatory activity was expressed as the percentage of 8 rats blocked at a dose 1 ug. In short, it runs like this: (§1)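 Sprague-Dawley rats given peptide by subcutaneous injection at noon on the day of proestrus, in 40% propane-1,2-diol–0.9% saline vehicle. Oviducts examined for ova the following day.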
For experiment [2], the species on record is Rattus norvegicus. The experiment in a line: Antiovulatory activity was expressed as the percentage of 9 rats blocked at a dose 1 ug. Put shortly: as §1
For experiment [3], the species on record is Rattus norvegicus. The experiment in a line: Antiovulatory activity was expressed as the percentage of 10 rats blocked at a dose 0.5 ug. Put shortly: as §1
The species named for experiment [4] is Rattus norvegicus. The experiment in a line: Antiovulatory activity was expressed as the percentage of 10 rats blocked at a dose 3 ug. Put shortly:
as §1

Experiment [5] is filed under the species Rattus norvegicus. Briefly: Antiovulatory activity was expressed as the percentage of 11 rats blocked at a dose 0.5 ug. Put shortly: as §1
Experiment [6] is filed under the species Rattus norvegicus. Briefly: Antiovulatory activity was expressed as the percentage of 8 rats blocked at a dose 7.5 ug. Put shortly:
as §1

The species entered for experiment [7] is Rattus norvegicus. The experiment in a line: Antiovulatory activity was expressed as the percentage of 11 rats blocked at a dose 1 ug. Put shortly:
as §1

The species entered for experiment [8] is Rattus norvegicus. Briefly: Antiovulatory activity was expressed as the percentage of 8 rats blocked at a dose 3 ug. Put shortly: as §1
Experiment [9] is filed under the species Rattus norvegicus. The experiment in a line: Antiovulatory activity was expressed as the percentage of 9 rats blocked at a dose 7.5 ug. Put shortly: as §1
The species named for experiment [10] is Rattus norvegicus. The experiment in a line: Antiovulatory activity was expressed as the percentage of 9 rats blocked at a dose 3 ug. Put shortly: as §1
The species entered for experiment [11] is Rattus norvegicus. Briefly: Antiovulatory activity was expressed as the percentage of 16 rats blocked at a dose 1 ug. Put shortly: as §1
Experiment [12] is filed under the species Rattus norvegicus. The experiment in a line: Antiovulatory activity was expressed as the percentage of 7 rats blocked at a dose 3 ug. In short, it runs like this: as §1
Experiment [13] is filed under the species Rattus norvegicus. The experiment in a line: Antiovulatory activity was expressed as the percentage of 10 rats blocked at a dose 1 ug. In short, it runs like this: as §1
The species entered for experiment [14] is Rattus norvegicus. The experiment in a line: Antiovulatory activity was expressed as the percentage of 10 rats blocked at a dose 1.5 ug. In short, it runs like this: as §1

In the experiment filed under Rattus norvegicus [1], `CCNC(=NCCCC[C@@H](NC(=O)[C@H](Cc1ccc(O)cc1)NC(=O)[C@H](CO)NC(=O)[C@@H](Cc1c[nH]c2ccccc12)NC(=O)[C@@H](Cc1ccc(Cl)cc1)NC(=O)[C@@H](Cc1ccc2ccccc2c1)NC(C)=O)C(=O)N[C@@H](Cc1ccccc1)C(=O)N[C@@H](CCCN=C(N)N)C(=O)N1CCC[C@H]1C(=O)N[C@H](C)C(N)=O)NCC` (Ac-[d2Nal][dPhe(4-Cl)][dW]SY[d(hArg(Et2))]FRP[dA]-NH2) had an Antiovulatory activity of 63%.

`CC(=O)N[C@H](Cc1ccc2ccccc2c1)C(=O)N[C@H](Cc1ccccc1)C(=O)N[C@H](Cc1ccc(O)cc1)C(=O)N[C@@H](CO)C(=O)N[C@@H](Cc1ccc(O)cc1)C(=O)N[C@H](CCCN=C(N)N)C(=O)N[C@@H](Cc1ccccc1)C(=O)N[C@@H](CCCN=C(N)N)C(=O)N1CCC[C@H]1C(=O)N[C@H](C)C(N)=O` registered an Antiovulatory activity in the experiment filed under Rattus norvegicus [2] of 0%.

Compound `CC(=O)N[C@H](Cc1ccc2ccccc2c1)C(=O)N[C@H](Cc1ccc(O)cc1)C(=O)N[C@H](Cc1ccc(O)cc1)C(=O)N[C@@H](CO)C(=O)N[C@@H](Cc1ccc(O)cc1)C(=O)N[C@H](CCCN=C(N)N)C(=O)N[C@@H](Cc1ccccc1)C(=O)N[C@@H](CCCN=C(N)N)C(=O)N1CCC[C@H]1C(=O)N[C@H](C)C(N)=O` returned an Antiovulatory activity in the experiment filed under Rattus norvegicus [1] of 0%. As for `CC(=O)N[C@H](Cc1ccc2ccccc2c1)C(=O)N[C@H](Cc1ccc(Cl)cc1)C(=O)N[C@H](Cc1ccccc1)C(=O)N[C@@H](CO)C(=O)N[C@@H](Cc1ccc(O)cc1)C(=O)N[C@H](CCCN=C(N)N)C(=O)N[C@@H](Cc1ccccc1)C(=O)N[C@@H](CCCN=C(N)N)C(=O)N1CCC[C@H]1C(=O)N[C@H](C)C(N)=O`, the Antiovulatory activity came to 10% in the experiment filed under Rattus norvegicus [3] and 56% in the experiment filed under Rattus norvegicus [2]. `CC(=O)N[C@H](Cc1ccc2ccccc2c1)C(=O)N[C@H](Cc1ccccc1)C(=O)N[C@H](Cc1ccccc1)C(=O)N[C@@H](CO)C(=O)N[C@@H](Cc1ccc(O)cc1)C(=O)N[C@H](CCCN=C(N)N)C(=O)N[C@@H](CC1CCCCC1)C(=O)N[C@@H](CCCN=C(N)N)C(=O)N1CCC[C@H]1C(=O)N[C@H](C)C(N)=O`: in the experiment listed under Rattus norvegicus [3], the Antiovulatory activity was found to be 80%. With `CC(=O)N[C@H](Cc1ccc2ccccc2c1)C(=O)N[C@H](Cc1ccc2ccccc2c1)C(=O)N[C@H](Cc1c[nH]cn1)C(=O)N[C@@H](CO)C(=O)N[C@@H](Cc1ccc(O)cc1)C(=O)N[C@H](CCCN=C(N)N)C(=O)N[C@@H](Cc1ccccc1)C(=O)N[C@@H](CCCN=C(N)N)C(=O)N1CCC[C@H]1C(=O)N[C@H](C)C(N)=O`, the Antiovulatory activity in the experiment listed under Rattus norvegicus [4] was determined as 0%. In turn, `CC(=O)N[C@H](Cc1ccc2ccccc2c1)C(=O)N[C@H](Cc1ccc(Cl)cc1)C(=O)N[C@H](Cc1c[nH]c2ccccc12)C(=O)N[C@@H](CO)C(=O)N[C@@H](Cc1ccc(O)cc1)C(=O)N[C@H](CCCN=C(N)N)C(=O)N[C@@H](Cc1ccccc1)C(=O)N[C@@H](CCCN=C(N)N)C(=O)N1CCC[C@H]1C(=O)N[C@H](C)C(N)=O` (HELM PEPTIDE1{[ac].[O=C([C@@H](Cc1ccc2ccccc2c1)N[*:1])[*:2]].[O=C([C@@H](Cc1ccc(Cl)cc1)N[*:1])[*:2]].[dW].S.Y.[dR].F.R.P.[dA].[am]}$$$$V2.0) returned an Antiovulatory activity in the experiment listed under Rattus norvegicus [5] of 64%. As to `CC(=O)N[C@H](Cc1ccc(Cl)cc1)C(=O)N[C@H](Cc1ccc(Cl)cc1)C(=O)N[C@H](Cc1c[nH]c2ccccc12)C(=O)N[C@@H](CO)C(=O)N[C@@H](Cc1ccc(O)cc1)C(=O)N[C@H](Cc1ccccc1)C(=O)N[C@@H](Cc1ccccc1)C(=O)N[C@@H](CCCN=C(N)N)C(=O)N1CCC[C@H]1C(=O)N[C@H](C)C(N)=O`, the Antiovulatory activity in the experiment listed under Rattus norvegicus [6] was found to be 8%. For the compound `CC(=O)N[C@H](Cc1ccc2ccccc2c1)C(=O)N[C@H](Cc1ccc2ccccc2c1)C(=O)N[C@H](Cc1ccc(O)cc1)C(=O)N[C@@H](CO)C(=O)N[C@@H](Cc1ccc(O)cc1)C(=O)N[C@H](CCCN=C(N)N)C(=O)N[C@@H](Cc1ccccc1)C(=O)N[C@@H](CCCN=C(N)N)C(=O)N1CCC[C@H]1C(=O)N[C@H](C)C(N)=O`, the Antiovulatory activity in the experiment filed under Rattus norvegicus [7] was 9%; in the experiment listed under Rattus norvegicus [8] it was 38%; in the experiment filed under Rattus norvegicus [9] it was 100%. Consider `CC(=O)N[C@H](Cc1c[nH]c2ccccc12)C(=O)N[C@H](Cc1ccccc1)C(=O)N[C@H](Cc1ccccc1)C(=O)N[C@@H](CO)C(=O)N[C@@H](Cc1ccc(O)cc1)C(=O)N[C@H](CCCN=C(N)N)C(=O)N[C@@H](Cc1ccccc1)C(=O)N[C@@H](CCCN=C(N)N)C(=O)N1CCC[C@H]1C(=O)N[C@H](C)C(N)=O`, for which the Antiovulatory activity in the experiment listed under Rattus norvegicus [4] was found to be 0%. Compound `CC(=O)N[C@H](Cc1ccc(Cl)cc1)C(=O)N[C@H](Cc1ccc(Cl)cc1)C(=O)N[C@H](Cc1c[nH]c2ccccc12)C(=O)N[C@@H](CO)C(=O)N[C@@H](Cc1ccc(O)cc1)C(=O)N[C@H](Cc1ccc2ccccc2c1)C(=O)N[C@@H](Cc1ccccc1)C(=O)N[C@@H](CCCN=C(N)N)C(=O)N1CCC[C@H]1C(=O)N[C@H](C)C(N)=O` registered an Antiovulatory activity in the experiment filed under Rattus norvegicus [6] of 0%. In turn, `CC(=O)N[C@H](Cc1ccc2ccccc2c1)C(=O)N[C@H](Cc1ccc2ccccc2c1)C(=O)N[C@H](Cc1ccc2ccccc2c1)C(=O)N[C@@H](CO)C(=O)N[C@@H](Cc1ccc(O)cc1)C(=O)N[C@H](CCCN=C(N)N)C(=O)N[C@@H](Cc1ccccc1)C(=O)N[C@@H](CCCN=C(N)N)C(=O)N1CCC[C@H]1C(=O)N[C@H](C)C(N)=O` displayed an Antiovulatory activity in the experiment listed under Rattus norvegicus [10] of 15%.

As for `CC(=O)N[C@H](Cc1ccc2ccccc2c1)C(=O)N[C@H](Cc1ccc(O)cc1)C(=O)N[C@H](Cc1ccccc1)C(=O)N[C@@H](CO)C(=O)N[C@@H](Cc1ccc(O)cc1)C(=O)N[C@H](CCCN=C(N)N)C(=O)N[C@@H](Cc1ccccc1)C(=O)N[C@@H](CCCN=C(N)N)C(=O)N1CCC[C@H]1C(=O)N[C@H](C)C(N)=O`, the Antiovulatory activity in the experiment filed under Rattus norvegicus [11] was determined as 0%; in the experiment listed under Rattus norvegicus [12], 14%. `CC(=O)N[C@H](Cc1ccc2ccccc2c1)C(=O)N[C@H](Cc1ccc2ccccc2c1)C(=O)N[C@H](Cc1ccccc1)C(=O)N[C@@H](CO)C(=O)N[C@@H](Cc1ccc(O)cc1)C(=O)N[C@H](CCCN=C(N)N)C(=O)N[C@@H](Cc1ccccc1)C(=O)N[C@@H](CCCN=C(N)N)C(=O)N1CCC[C@H]1C(=O)N[C@H](C)C(N)=O` yielded an Antiovulatory activity in the experiment listed under Rattus norvegicus [4] of 100%.

`CC(=O)N[C@H](Cc1ccc2ccccc2c1)C(=O)N[C@H](Cc1ccc(Cl)cc1)C(=O)N[C@H](Cc1ccc(Cl)cc1)C(=O)N[C@@H](CO)C(=O)N[C@@H](Cc1ccc(O)cc1)C(=O)N[C@H](CCCN=C(N)N)C(=O)N[C@@H](Cc1ccccc1)C(=O)N[C@@H](CCCN=C(N)N)C(=O)N1CCC[C@H]1C(=O)N[C@H](C)C(N)=O`: the Antiovulatory activity in the experiment listed under Rattus norvegicus [8] is on record as 63%; in the experiment listed under Rattus norvegicus [1] it was 0%. In the case of `CC(=O)N[C@H](Cc1ccc(Cl)cc1)C(=O)N[C@H](Cc1ccccc1)C(=O)N[C@H](Cc1ccccc1)C(=O)N[C@@H](CO)C(=O)N[C@@H](Cc1ccc(O)cc1)C(=O)N[C@H](CCCN=C(N)N)C(=O)N[C@@H](Cc1ccccc1)C(=O)N[C@@H](CCCN=C(N)N)C(=O)N1CCC[C@H]1C(=O)N[C@H](C)C(N)=O`, the Antiovulatory activity in the experiment filed under Rattus norvegicus [8] is 63%. Consider `CC(=O)N[C@H](Cc1ccc(Cl)cc1)C(=O)N[C@H](Cc1ccc(Cl)cc1)C(=O)N[C@H](Cc1c[nH]c2ccccc12)C(=O)N[C@@H](CO)C(=O)N[C@@H](Cc1ccc(O)cc1)C(=O)N[C@H](CCCN=C(N)N)C(=O)N[C@@H](Cc1ccccc1)C(=O)N[C@@H](CCCN=C(N)N)C(=O)N1CCC[C@H]1C(=O)N[C@H](C)C(N)=O` (HELM PEPTIDE1{[ac].[O=C([C@@H](Cc1ccc(Cl)cc1)N[*:1])[*:2]].[O=C([C@@H](Cc1ccc(Cl)cc1)N[*:1])[*:2]].[dW].S.Y.[dR].F.R.P.[dA].[am]}$$$$V2.0), for which the Antiovulatory activity in the experiment filed under Rattus norvegicus [13] was 70%; in the experiment filed under Rattus norvegicus [4] it was 100%.

In the experiment filed under Rattus norvegicus [9], `CC(=O)N[C@H](Cc1ccc2ccccc2c1)C(=O)N[C@H](Cc1ccc2ccccc2c1)C(=O)N[C@H](Cc1c(F)c(F)c(F)c(F)c1F)C(=O)N[C@@H](CO)C(=O)N[C@@H](Cc1ccc(O)cc1)C(=O)N[C@H](CCCN=C(N)N)C(=O)N[C@@H](Cc1ccccc1)C(=O)N[C@@H](CCCN=C(N)N)C(=O)N1CCC[C@H]1C(=O)N[C@H](C)C(N)=O` showed an Antiovulatory activity of 0%.

In the experiment filed under Rattus norvegicus [8], `CC(=O)N[C@H](Cc1ccccc1)C(=O)N[C@H](Cc1ccccc1)C(=O)N[C@H](Cc1ccccc1)C(=O)N[C@@H](CO)C(=O)N[C@@H](Cc1ccc(O)cc1)C(=O)N[C@H](CCCN=C(N)N)C(=O)N[C@@H](Cc1ccccc1)C(=O)N[C@@H](CCCN=C(N)N)C(=O)N1CCC[C@H]1C(=O)N[C@H](C)C(N)=O` came in with an Antiovulatory activity of 0%. As to `CC(=O)N[C@H](Cc1ccc(Cl)cc1)C(=O)N[C@H](Cc1ccc(Cl)cc1)C(=O)N[C@H](Cc1c[nH]c2ccccc12)C(=O)N[C@@H](CO)C(=O)N[C@@H](Cc1ccc(O)cc1)C(=O)N[C@H](CCCN=C(N)N)C(=O)N[C@@H](CC(C)C)C(=O)N[C@@H](CCCN=C(N)N)C(=O)N1CCC[C@H]1C(=O)N[C@H](C)C(N)=O` (HELM PEPTIDE1{[ac].[O=C([C@@H](Cc1ccc(Cl)cc1)N[*:1])[*:2]].[O=C([C@@H](Cc1ccc(Cl)cc1)N[*:1])[*:2]].[dW].S.Y.[dR].L.R.P.[dA].[am]}$$$$V2.0), the Antiovulatory activity in the experiment listed under Rattus norvegicus [14] is given as 10%; in the experiment filed under Rattus norvegicus [10], 67%.
